This is an account of results in ChEMBL document CHEMBL4411275, “Design, synthesis and biological evaluation of quinoline-indole derivatives as anti-tubulin agents targeting the colchicine binding site” (Eur J Med Chem, 2019).

In series [1] the test system is K562. Description: Induction of mitochondrial membrane potential loss in human K562 cells assessed as collapsed mitochondrial membrane at 2 nM after 48 hrs by JC-1 dye-based flow cytometric analysis (RVB = 6.17%). In general terms: Flow cytometry measures light scatter and fluorescence of single cells or particles in a stream.
The subject of series [2] is K562/VCR. Description: Antiproliferative activity against human VCR-resistant K562/VCR cells after 72 hrs by MTT assay. Type of series: functional, cell-based. In a few lines:
(§1)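 Cells preincubated 24 h at 37 °C, 5% CO₂. Compounds added at several concentrations in medium with 0.1% DMSO for 72 h. MTT (5 mg/mL in PBS) then added for 4 h, and optical density read at 490 nm. IC50 taken from dose-response curves; mean ± SD of at least three independent experiments.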

The test system of series [3] is H22 (Mus musculus). Description: Antitumor activity against mouse H22 cells xenografted in ICR mouse assessed as reduction in tumor weight at 10 mg/kg/day, iv for 21 days relative to control. Also on record: scale not given: the % may be the effect or the level left.
Series [4] deals with K562. Description: Cell cycle arrest in human K562 cells assessed as accumulation of cells at G2 phase at 2 nM after 48 hrs by propidium iodide staining-based flow cytometric analysis (reference value: 10.51%). Type of series: functional.
The test system of series [5] is K562. Description: Induction of apoptosis in human K562 cells at 4 nM after 48 hrs by Annexin-V/propidium iodide staining-based flow cytometric analysis (reference value: 5.96%).
Series [6] deals with Bel-7402. Description: Antiproliferative activity against human Bel7402 cells after 72 hrs by MTT assay. Type of series: functional, cell-based. The note with it: Bel-7402, 72 h. In a few lines: as §1
(Tetrazolium dyes change colour on reduction, which living cells bring about.)

Series [7] deals with K562. Description: Cell cycle arrest in human K562 cells assessed as accumulation of cells at G1 phase at 4 nM after 48 hrs by propidium iodide staining-based flow cytometric analysis (reference value: 69.57%). Type of series: functional.
Series [8] in a line: Toxicity in ICR mouse xenografted with […] cells assessed as body weight loss at 20 mg/kg/day, iv for 21 days. Type of series: organism-based. The following applies: in vivo, 504 h. In a few lines:
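H22 cells (1×10^6) implanted s.c. in right flank of male ICR mice (five weeks old), eight per group. Body weight recorded every 2 days during treatment.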

Series [9] relates to A549/TR. Description: Antiproliferative activity against human taxol-resistant A549/TR cells after 72 hrs by MTT assay. Type of series: functional, cell-based. In a few lines: as §1
For series [10], the system named is HUVEC. Description: Anti-vascular activity in HUVEC assessed as inhibition of tube formation after 6 hrs by inverted microscopic analysis. The following applies: Homo sapiens. Type of series: functional, cell-based. In a few lines:
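Matrigel thawed overnight at 4 °C and polymerised at 37 °C for 30 min. HUVECs in DMEM seeded at 50,000 cells/well, then exposed to 1, 2 or 4 nM compound or vehicle for 6 h at 37 °C. Capillary-like tubes photographed under an inverted microscope.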

Series [11] relates to K562. Description: Cell cycle arrest in human K562 cells assessed as accumulation of cells at S phase at 2 nM after 48 hrs by propidium iodide staining-based flow cytometric analysis (reference value: 19.93%). Type of series: functional.
The subject of series [12] is K562. Description: Cell cycle arrest in human K562 cells assessed as accumulation of cells at G1 phase at 2 nM after 48 hrs by propidium iodide staining-based flow cytometric analysis (reference value: 69.57%). Type of series: functional.
Series [13] in a line: Drug resistance index, ratio of IC50 for VCR-resistant human K562/VCR cells to IC50 for human K562 cells. Type of series: functional.
Series [14] relates to HCT-8. Description: Antiproliferative activity against human HCT8 cells after 72 hrs by MTT assay. Type of series: functional, cell-based. The note with it: HCT-8, 72 h. The gist of the method:
as §1

The target of series [15] is Tubulin (Sus scrofa, UniProt P02554+P02550). Description: Inhibition of porcine brain tubulin polymerization preincubated for 30 mins and measured every 2 mins for 60 mins by spectrophotometric analysis.
For series [16], the system named is HUVEC. Description: Anti-migratory activity in HUVEC after 24 hrs by inverted microscopic analysis. Type of series: functional, cell-based. The following applies: Homo sapiens. The gist of the method: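 Scratch wound made in monolayers with a 200 μL pipette tip, then washed twice with PBS. Medium with 1, 2 or 4 nM compound added. Phase-contrast images taken at 0 h and 24 h, and the migration distance into the wound measured manually.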

Usually IC50 stands for the point on the concentration scale where inhibition reaches its midpoint. `C=C(c1ccc2c(ccn2CO)c1)c1cc(C)nc2ccccc12`: the Activity in [1] is reported as 45.1%; in series [3] it was 48.8%; in [4], 16.16%; in [5], 72.8%; in series [7], 45.79%; in series [8], “Non-Toxic”. For the same compound, the Activity entry in [10] was “Dose-dependent effect”; in series [11] it was 33.21%; in series [12] it was 50.63%; in series [16], “Dose-dependent effect”. For the same compound, the half-inhibitory concentration (IC50) in series [2] is 31 nM; in series [6], 10 nM; in series [9], 119 nM; in series [14], 7 nM; in series [15] it was 2090 nM. Further, in series [13], the “Ratio IC50” value stood at 15.5.
